Measured values from ChEMBL document CHEMBL1127852, “Synthesis and antibacterial activity of thiazolopyrazine-incorporated tetracyclic quinolone antibacterial agents. 2” (1994).
≈ marks a conversion by molar mass, not a printed value.

What was measured:
Format in all cases: functional
Enterococcus faecalis = assay: Compound was tested for its minimal inhibitory constant against Gram-positive microorganism Enterococcus faecalis IID682 (Ef)
Outline: (§1)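 Serial 2-fold agar dilution on Sensitivity Test agar, inoculum approximately 10^6 CFU/mL, incubated 37 °C for 18 h. MIC taken as lowest concentration preventing visible growth. Values are means of duplicate or triplicate experiments.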

Escherichia coli [1] = assay: Compound was tested for its minimal inhibitory constant against Gram-negative microorganism Escherichia coli KC-14 (Ec(K)); outline: as §1
Escherichia coli [2] = assay: Compound was tested for its minimal inhibitory constant against Gram-negative microorganism Escherichia coli NIHJ JC-2 (Ec(N)); outline: as §1
Klebsiella pneumoniae = assay: Compound was tested for its minimal inhibitory constant against Gram-negative microorganism Klebsiella pneumoniae B54 (Kp); outline: as §1
Micrococcus luteus = assay: Compound was tested for its minimal inhibitory constant against Gram-positive microorganism Micrococcus luteus ATCC 9341 (MI); outline: as §1
Mus musculus [3] = assay: Compound was tested for Therapeutic effects on systemic infections on mice by peroral administration; settings: po
Outline: (§2)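 Mouse protection against S. aureus IID 803: groups of five male ddY mice (25–28 g) infected i.p. with 0.5 mL bacterial dilution at 100 or 200 times the 50% lethal dose; compound suspended in 1% aqueous gum arabic, given orally 1 h postinfection. Survival scored after 1 week; ED50 with 95% confidence limits by Weil method.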

Pseudomonas aeruginosa [4] = assay: Compound was tested for its minimal inhibitory constant against Gram-negative microorganism Pseudomonas aeruginosa E-2 (Pa(E)); outline: as §1
Pseudomonas aeruginosa [5] = assay: Compound was tested for its minimal inhibitory constant against Gram-negative microorganism Pseudomonas aeruginosa IFO 3445 (Pa(I)); outline: as §1
[6] = test system: Staphylococcus epidermidis; assay: Compound was tested for its minimal inhibitory constant against Gram-positive microorganism Staphylococcus epidermidis IAM 1296 (Se); outline: as §1
Staphylococcus aureus [7] = assay: Compound was tested for its minimal inhibitory constant against Gram-positive microorganism Staphylococcus aureus IID 803 (Sa(I)); outline: as §1
Staphylococcus aureus [8] = assay: Compound was tested for its minimal inhibitory constant against Gram-positive microorganism Staphylococcus aureus FDA 209P JC-1 (Sa(F)); outline: as §1
Staphylococcus aureus [9] = assay: Tested for in vitro for antibacterial activity against 16 clinical isolated of methicillin-resistant Staphylococcus aureus
Outline: (§3)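 Serial 2-fold agar dilution in Sensitivity Test agar, following the standard method. Clinical MRSA isolates collected in Japan in 1988 and 1989. Inoculum about 10^6 CFU/mL. Plates incubated at 37 °C for 18 h. MIC taken as the lowest concentration that prevented visible growth.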

Staphylococcus aureus [10] = assay: Tested for in vitro for antibacterial activity against 16 clinical isolated of methicillin-resistant Staphylococcus aureus, range of Minimal inhibitory activity value for isolates; outline: as §3
Mus musculus [11] = assay: Compound was tested for oral efficacy on systemic infections on mice by peroral administration; outline: as §2

Row | SMILES | MIC (Enterococcus faecalis) | MIC (Escherichia coli [1]) | MIC (Escherichia coli [2]) | MIC (Klebsiella pneumoniae) | MIC (Micrococcus luteus) | ED50 (Mus musculus [3]) | MIC (Pseudomonas aeruginosa [4]) | MIC (Pseudomonas aeruginosa [5]) | MIC [6] | MIC (Staphylococcus aureus [7]) | MIC (Staphylococcus aureus [8]) | MIC50 (Staphylococcus aureus [9]) | MIC90 (Staphylococcus aureus [9]) | MIC (Staphylococcus aureus [10]) | ED50 (Mus musculus [11]) | MIC (Staphylococcus aureus [9])
1 | COC[C@H]1CN(c2c(F)cc3c(=O)c(C(=O)O)c4scc5n4c3c2N(C)C5)CCO1 | 0.2 µg/mL (≈ 0.461 µM) | 0.39 µg/mL (≈ 0.9 µM) | 0.39 µg/mL (≈ 0.9 µM) | 0.39 µg/mL (≈ 0.9 µM) | 0.2 µg/mL (≈ 0.461 µM) | 1.25 mg/kg | 3.13 µg/mL (≈ 7.22 µM) | 3.13 µg/mL (≈ 7.22 µM) | 0.025 µg/mL (≈ 0.0577 µM) | 6 ng/mL (≈ 0.0138 µM) | 0.025 µg/mL (≈ 0.0577 µM) | – | – | – | – | –
2 | COC[C@@H]1CN(c2c(F)cc3c(=O)c(C(=O)O)c4scc5n4c3c2N(C)C5)CCO1 | 0.2 µg/mL (≈ 0.461 µM) | 0.39 µg/mL (≈ 0.9 µM) | 0.2 µg/mL (≈ 0.461 µM) | 0.78 µg/mL (≈ 1.8 µM) | 0.2 µg/mL (≈ 0.461 µM) | 0.82 mg/kg | 3.13 µg/mL (≈ 7.22 µM) | 3.13 µg/mL (≈ 7.22 µM) | 0.05 µg/mL (≈ 0.115 µM) | 12.5 ng/mL (≈ 0.0288 µM) | 0.025 µg/mL (≈ 0.0577 µM) | – | – | – | – | –
3 | CN1Cc2csc3c(C(=O)O)c(=O)c4cc(F)c(N5CCOC(CO)C5)c1c4n23 (configuration not stated) | 0.1 µg/mL (≈ 0.238 µM) | 0.1 µg/mL (≈ 0.238 µM) | 0.1 µg/mL (≈ 0.238 µM) | 0.39 µg/mL (≈ 0.93 µM) | 0.2 µg/mL (≈ 0.477 µM) | – | 1.56 µg/mL (≈ 3.72 µM) | 1.56 µg/mL (≈ 3.72 µM) | 0.05 µg/mL (≈ 0.119 µM) | 6 ng/mL (≈ 0.0143 µM) | 0.0125 µg/mL (≈ 0.0298 µM) | 0.39 µg/mL (≈ 0.93 µM) | 0.78 µg/mL (≈ 1.86 µM) | ≤ 6 ng/mL | 5.1 mg/kg | –
4 | CC1CN(c2c(F)cc3c(=O)c(C(=O)O)c4scc5n4c3c2N(C)C5)CCO1 (configuration not stated) | 0.05 µg/mL (≈ 0.124 µM) | 0.1 µg/mL (≈ 0.248 µM) | 0.1 µg/mL (≈ 0.248 µM) | 0.39 µg/mL (≈ 0.967 µM) | 0.1 µg/mL (≈ 0.248 µM) | – | 0.78 µg/mL (≈ 1.93 µM) | 0.78 µg/mL (≈ 1.93 µM) | 0.0125 µg/mL (≈ 0.031 µM) | 6 ng/mL (≈ 0.0149 µM) | 0.0125 µg/mL (≈ 0.031 µM) | 0.1 µg/mL (≈ 0.248 µM) | 0.2 µg/mL (≈ 0.496 µM) | ≤ 6 ng/mL | 3.5 mg/kg | –
5 | CNCC1CN(c2c(F)cc3c(=O)c(C(=O)O)c4scc5n4c3c2N(C)C5)CCO1 (configuration not stated) | 0.2 µg/mL (≈ 0.462 µM) | 0.2 µg/mL (≈ 0.462 µM) | 0.2 µg/mL (≈ 0.462 µM) | 1.56 µg/mL (≈ 3.61 µM) | 0.78 µg/mL (≈ 1.8 µM) | – | 3.13 µg/mL (≈ 7.24 µM) | 3.13 µg/mL (≈ 7.24 µM) | 0.1 µg/mL (≈ 0.231 µM) | 50 ng/mL (≈ 0.116 µM) | 0.025 µg/mL (≈ 0.0578 µM) | – | – | – | – | –
6 | CN(C)CC1CN(c2c(F)cc3c(=O)c(C(=O)O)c4scc5n4c3c2N(C)C5)CCO1 (configuration not stated) | 0.1 µg/mL (≈ 0.224 µM) | 0.2 µg/mL (≈ 0.448 µM) | 0.39 µg/mL (≈ 0.873 µM) | 0.39 µg/mL (≈ 0.873 µM) | 0.2 µg/mL (≈ 0.448 µM) | – | 6.25 µg/mL (≈ 14 µM) | 6.25 µg/mL (≈ 14 µM) | 0.05 µg/mL (≈ 0.112 µM) | 25 ng/mL (≈ 0.056 µM) | 0.025 µg/mL (≈ 0.056 µM) | – | – | – | 4.8 mg/kg | –
7 | CN1Cc2csc3c(C(=O)O)c(=O)c4cc(F)c(N5CCOC(CCl)C5)c1c4n23 (configuration not stated) | 0.05 µg/mL (≈ 0.114 µM) | 0.2 µg/mL (≈ 0.457 µM) | 0.2 µg/mL (≈ 0.457 µM) | 0.39 µg/mL (≈ 0.891 µM) | 0.05 µg/mL (≈ 0.114 µM) | – | 1.56 µg/mL (≈ 3.56 µM) | 1.56 µg/mL (≈ 3.56 µM) | 0.0125 µg/mL (≈ 0.0285 µM) | 6 ng/mL (≈ 0.0137 µM) | 0.0125 µg/mL (≈ 0.0285 µM) | 0.1 µg/mL (≈ 0.228 µM) | 0.2 µg/mL (≈ 0.457 µM) | < 6 ng/mL | – | –
8 | CCC1CN(c2c(F)cc3c(=O)c(C(=O)O)c4scc5n4c3c2N(C)C5)CCO1 (configuration not stated) | 0.1 µg/mL (≈ 0.24 µM) | 0.39 µg/mL (≈ 0.934 µM) | 0.39 µg/mL (≈ 0.934 µM) | 0.39 µg/mL (≈ 0.934 µM) | 0.2 µg/mL (≈ 0.479 µM) | – | 1.56 µg/mL (≈ 3.74 µM) | 3.13 µg/mL (≈ 7.5 µM) | 0.05 µg/mL (≈ 0.12 µM) | 25 ng/mL (≈ 0.0599 µM) | 0.025 µg/mL (≈ 0.0599 µM) | – | – | – | > 12 mg/kg | –
9 | CC1CN(c2c(F)cc3c(=O)c(C(=O)O)c4scc5n4c3c2N(C)C5)CC(C)O1 (configuration not stated) | 0.2 µg/mL (≈ 0.479 µM) | 0.39 µg/mL (≈ 0.934 µM) | 0.39 µg/mL (≈ 0.934 µM) | 0.78 µg/mL (≈ 1.87 µM) | 0.2 µg/mL (≈ 0.479 µM) | – | 3.13 µg/mL (≈ 7.5 µM) | 3.13 µg/mL (≈ 7.5 µM) | 0.1 µg/mL (≈ 0.24 µM) | 12.5 ng/mL (≈ 0.0299 µM) | 0.0125 µg/mL (≈ 0.0299 µM) | – | – | – | > 12 mg/kg | –
10 | COCC1CN(c2c(F)cc3c(=O)c(C(=O)O)c4scc5n4c3c2N(C)C5)CCO1 (configuration not stated) | 0.2 µg/mL (≈ 0.461 µM) | 0.39 µg/mL (≈ 0.9 µM) | 0.2 µg/mL (≈ 0.461 µM) | 0.78 µg/mL (≈ 1.8 µM) | 0.2 µg/mL (≈ 0.461 µM) | 1.09 mg/kg | 3.13 µg/mL (≈ 7.22 µM) | 3.13 µg/mL (≈ 7.22 µM) | 0.05 µg/mL (≈ 0.115 µM) | 12.5 ng/mL (≈ 0.0288 µM) | 0.025 µg/mL (≈ 0.0577 µM) | 0.39 µg/mL (≈ 0.9 µM) | 0.78 µg/mL (≈ 1.8 µM) | ≤ 6 ng/mL | 1.7 mg/kg | –
11 | CN1Cc2csc3c(C(=O)O)c(=O)c4cc(F)c(N5CCOC(CF)C5)c1c4n23 (configuration not stated) | 0.05 µg/mL (≈ 0.119 µM) | 0.1 µg/mL (≈ 0.237 µM) | 0.1 µg/mL (≈ 0.237 µM) | 0.2 µg/mL (≈ 0.475 µM) | 0.1 µg/mL (≈ 0.237 µM) | – | 0.78 µg/mL (≈ 1.85 µM) | 0.78 µg/mL (≈ 1.85 µM) | 0.025 µg/mL (≈ 0.0593 µM) | 6 ng/mL (≈ 0.0142 µM) | 0.0125 µg/mL (≈ 0.0297 µM) | 0.2 µg/mL (≈ 0.475 µM) | 0.2 µg/mL (≈ 0.475 µM) | – | 1.9 mg/kg | ≤ 6 ng/mL
12 | CN1Cc2csc3c(C(=O)O)c(=O)c4cc(F)c(N5CCOCC5)c1c4n23 | 0.05 µg/mL (≈ 0.128 µM) | 0.1 µg/mL (≈ 0.257 µM) | 0.1 µg/mL (≈ 0.257 µM) | 0.05 µg/mL (≈ 0.128 µM) | 0.1 µg/mL (≈ 0.257 µM) | – | 0.39 µg/mL (≈ 1 µM) | 0.39 µg/mL (≈ 1 µM) | 0.025 µg/mL (≈ 0.0642 µM) | 6 ng/mL (≈ 0.0154 µM) | 0.006 µg/mL (≈ 0.0154 µM) | 0.2 µg/mL (≈ 0.514 µM) | 0.2 µg/mL (≈ 0.514 µM) | – | > 12 mg/kg | < 6 ng/mL
13 | CC1COc2c(N3CCN(C)CC3)c(F)cc3c(=O)c(C(=O)O)cn1c23 (configuration not stated) [OFLOXACIN] | 1.56 µg/mL (≈ 4.32 µM) | 0.1 µg/mL (≈ 0.277 µM) | – | 0.1 µg/mL (≈ 0.277 µM) | – | 14.6 mg/kg | 1.56 µg/mL (≈ 4.32 µM) | – | – | – | – | 6.25 µg/mL (≈ 17.3 µM) | 50 µg/mL (≈ 138 µM) | – | 11.4 mg/kg | –
